Laboratory results as given in ChEMBL document CHEMBL2040742, “Predicting and improving the membrane permeability of peptidic small molecules” (J Med Chem, 2012).

Assays:
Assay type in all cases: ADME, cell-based, Canis lupus familiaris
Conditions in all cases: dog
[1] = tested on: MDCK; test: Apparent permeability from basal to apical side of MDCK cells expressing MDR1 at 2 uM by LC-MS/MS analysis
Method in brief: (§1)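 MDR1-MDCK monolayers grown on PET inserts (seeded 2 × 10⁵ cells/cm², 4-6 days to confluence). Compound diluted from 10 mM stock into HBSS pH 7.4 to 2 μM, dosed apically or basolaterally. Analyte quantified by LC-MS/MS as analyte/IS peak area ratio. Papp from 0.084 cm² monolayer area and initial donor concentration. Triplicate, reported as means.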

[2] = tested on: MDCK; test: Efflux ratio of apparent permeability from basal to apical side to apical to basal side of MDCK cells expressing MDR1 at 2 uM by LC-MS/MS analysis
[3] = tested on: MDCK; test: Apparent permeability from apical to basal side of MDCK cells expressing MDR1 at 2 uM by LC-MS/MS analysis; method in brief: as §1

Papp [1] [×10⁻⁶ cm/s] | Ratio [2] | Papp [3] [×10⁻⁶ cm/s] | SMILES
21.1 | 0.86 | 24.6 | NC(=O)[C@H](Cc1ccccc1)NC(=O)OCc1ccccc1
2.94 | 5.8 | 0.51 | N#CCNC(=O)[C@H](Cc1c[nH]cn1)NC(=O)OCc1ccccc1
13.4 | 3.1 | 4.31 | NC(=O)[C@H](Cc1ccncc1)NC(=O)OCc1ccccc1
